Compounds with a hit are over-represented: about 3% of the library has one in this group of screens.
ABHD5-PLIN5 inh: inhibitors of human ABHD5-perilipin-5 interaction. Q00G26+Q8WTS1. Split G. princeps luciferase complementation, luminescence, 4 h. inhibition, % at 4 µM. 0.78% of 360,000 active. AID 602281;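 active = inhibition above the mean inhibition across every tested compound plus 3 SD, cut at about 22% in these data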;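 also: 0% = DMSO only wells and the 100% control is not disclosed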
MC4R antag cAMP: blocks human MC4R cAMP signaling | MC4R-expressing cells, MTII-stimulated cAMP, LANCE TR-FRET | inhibition, % at 6.5 µM | 0.48% of 360,000 active | AID 540295;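 active = inhibition above its plate's cutoff, the mean of tested wells on that plate plus 3 SD, cut at about 29% in these data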;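 also: 0% = Melanotan II alone and 100% = Melanotan II plus saturating MCL0020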
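System: U2OS-MC4R stable cell line; Technique: Eu-cAMP/anti-cAMP TR-FRET, emission 671 nm; Repeats: single well per compound; Also added: Melanotan II; Dosing: one concentration, 6.5 µM nominal; Schedule: 30-min compound, 1-h challenge, 1-h detection, room temperature.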
MC4R ag barr: activates human MC4R beta-arrestin recruitment; activation, % at 8.9 µM; AID 540308; P32245; 0.98% of 360,000 active; U2OS MC4R beta-arrestin complementation, luminescence; percent of melanotan II response, DMSO zero;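 active = activation above a per-plate cutoff, the mean activation of sample wells on that plate plus 3 SD, cut at about 8% in these data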
B2AR ag: agonists of human beta-2 adrenergic receptor inducing internalization. AID 504454. 0.43% of 340,000 active. P07550. response, % (test concentration not listed). Am2.2-beta2AR cells, FAP receptor internalization, flow cytometry;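 active = response above a set limit, near 3 SD of response in nonfluorescent compounds, cut at about 42% in these data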
Target sequence (P07550 whole entry, looked up): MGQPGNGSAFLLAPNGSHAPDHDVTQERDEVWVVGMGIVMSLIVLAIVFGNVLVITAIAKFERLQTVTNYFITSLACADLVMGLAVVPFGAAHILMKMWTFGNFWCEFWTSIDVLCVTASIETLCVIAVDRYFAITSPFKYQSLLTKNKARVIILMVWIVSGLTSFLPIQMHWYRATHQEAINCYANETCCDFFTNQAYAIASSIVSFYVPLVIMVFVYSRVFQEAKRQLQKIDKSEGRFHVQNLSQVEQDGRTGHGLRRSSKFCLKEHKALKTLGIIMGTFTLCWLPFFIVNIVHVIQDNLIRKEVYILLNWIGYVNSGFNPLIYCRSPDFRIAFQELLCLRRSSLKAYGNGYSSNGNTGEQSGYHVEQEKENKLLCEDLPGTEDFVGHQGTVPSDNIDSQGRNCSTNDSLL
PfG6PD inh: PfG6PD (Plasmodium falciparum) enzyme inhibition; PfGluPho enzyme, NADPH resazurin-diaphorase fluorescence; inhibition, % at 20 µM; 0.78% of 350,000 active;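 active = inhibition reaching at least a set limit at 20 µM in the primary screen, cut at about 59% in these data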;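 also: 0% = DMSO wells with substrate and 100% = DMSO wells lacking glucose-6-phosphate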
* hit, by the source's call; x = not tested or not shown.

SMILES	ABHD5-PLIN5 inh	MC4R antag cAMP	MC4R ag barr	B2AR ag	PfG6PD inh
CCCc1cc(-c2nc(N)ncc2-c2ccc3c(c2)OCCCO3)c(O)cc1OC	-12	13	4	13	71*
COc1ccc(NC(=O)c2ccc(C)cc2Cl)c([N+](=O)[O-])c1	-3	0	2	-14	10
Cc1cc2c(cc1S(=O)(=O)N(C)Cc1ccccc1)OCC(=O)N2	0	-6	-1	-8	-4
COc1cccc(/C=C2\SC(=S)NC2=O)c1OS(=O)(=O)c1ccc(NC(C)=O)cc1	-3	2	3	77*	-49
COc1ccc(CCn2c(Br)nc3c2c(=O)[nH]c(=O)n3C)cc1	5	-19	0	-7	-4
COc1ccc(Cl)cc1C(Nc1cccnc1)c1ccc2cccnc2c1O (centres undefined)	23*	-9	-4	8	-3
CC(C)C[C@@H]1CN(CCCC[C@H]2CNC(=O)C(=O)N2CCC2CCCCC2)C(=O)C(=O)N1CCc1ccc(O)cc1	3	x	x	x	x
O=C(CCCN1C(=O)/C(=C\c2cccs2)SC1=S)Nc1ccccc1O	-1	-3	8.9*	x	2
N/C(Cc1ccc(Cl)cc1Cl)=N\OC(=O)c1ccc(Br)o1	-6	13	8.3*	-3	0
COc1cc(Br)c(CN2C(=O)NC3(CCCCCC3)C2=O)cc1OC	-2	0	3	-2	-26
Cc1cccc(N2CCN(C(=O)[C@H](C)N3C(=O)C4CC=CCC4C3=O)CC2)c1C (some centres undefined)	-7	-7	-1	-6	-2
CCCc1cc(C(=O)Nc2cnn(Cc3ccc(F)cc3)c2)no1	-3	18	-1	-12	9
COc1ccc(-c2cn[nH]c2-c2ccc(OCc3ccccc3)cc2O)cc1	-4	6	9.3*	15	-8
CCOC(=O)Cn1c(=O)oc2cc(S(=O)(=O)N3CCCc4ccccc43)ccc21	-1	30*	-1	8	11
COCCNc1nc2cc(-c3ccc(C)cc3)sc2c(=O)n1C	2	11	-1	x	x
COc1ccccc1C(=O)Nc1nnc(SCC(=O)Nc2ccc3c(c2)oc2ccccc23)s1	3	10	-2	-5	4
N#CCC(=O)Nc1ccc(C(=O)NCCC(c2ccccc2)c2ccccc2)cc1	5	9	-3	-9	-4
Nc1cccc2nc3ccccc3cc12	8	-5	0	7	-5
COc1ccc(NC(=O)N(C)[C@H]2C[C@H]3c4[nH]c5ccc(-c6cccc(C)c6)cc5c4CCN3C[C@H]2[C@H](C)O)cc1	14	-4	1	x	34
CCC1=C/C(=C/c2sc3ccccc3[n+]2CC)CC(C)(C)C1	x	x	x	1	61*
Cc1c(C(=O)N2CCCCC2)c(S(=O)(=O)NCc2ccc(Cl)cc2)c(C)n1C	8	6	-1	-21	7
CC(C)=C[C@@H]1C[C@H](C)[C@H]2CC[C@H](C)c3c(O[C@@H]4O[C@@H](C)[C@@H](O)[C@@H](O)[C@@H]4O)c(O)c(C)c1c32	-7	7	1	24	19
CCOC(=O)c1cc(C#N)c(NCc2ccccc2)nc1C	-5	-7	8.8*	1	0
S=c1[nH]nc(-c2cccs2)n1/N=C/c1cn(-c2ccccc2)nc1-c1ccccc1	0	19	9.4*	-3	-3
CCOC(=O)c1c(-c2ccc(-c3ccccc3)cc2)csc1NC(=O)C1C2CCC(O2)C1C(=O)O (centres undefined)	34*	10	1	12	5
SMILES	ABHD5-PLIN5 inh	MC4R antag cAMP	MC4R ag barr	B2AR ag	PfG6PD inh
COc1ccc(N2C(=O)C(Cl)=C(Nc3ccc(OC)cc3OC)C2=O)cc1	8	-3	13*	4	-12
CCOc1ccc(Nc2nc(N)nc(CCl)n2)cc1	1	11	12*	26	3
CN1C(=O)c2ccccc2Sc2ccc(NC(=O)NC3CC3)cc21	25*	22	1	-4	-1
CSc1ccccc1NC(=O)C1CC(c2ccccc2O)=NO1 (centres undefined)	-5	3	1	-13	22
CCCCn1c(SCC(=O)NCc2ccco2)nc2c(sc3ccccc32)c1=O	5	-2	4	-3	0
Cc1ccnc(NC(=O)Nc2ccc3c(c2)N(C)C(=O)CS3)c1	-5	5	9.1*	5	18
COc1ccc(Cn2c(-c3ccc(C)cc3)nc3c(c(=O)c4ccccc4n3C)c2=O)cc1	5	15	9.2*	-1	-18
COCCn1nnnc1CN(Cc1ccco1)Cc1cc2cc3c(cc2[nH]c1=O)OCO3	22*	7	2	6	-9
CSc1ncccc1C(=O)N1CCCC(N2CCN(c3ccccc3F)CC2)C1 (centres undefined)	0	7	-2	7	-10
CSc1nc(N)nc2c1ncn2CC(=O)NCCCN1CCCC1=O	0	-4	1	-1	-2
COc1ccccc1CNC(=O)COC(=O)C1CCN(c2ccc(C(F)(F)F)cn2)CC1	-5	15	3	3	13
CCOc1ccccc1/C=C/C(=O)N1CCN(C(=O)c2ccco2)CC1	10	-7	-2	84*	-7
CCCCCCCCCCCC1=C(O)C(=O)C=C(O)C1=O	-4	18	16*	-3	-28
COc1ccc(NC(=O)C(c2ccnc3ccccc23)n2c(=O)c(-c3ccccc3)nc3ccccc32)cc1 (centres undefined)	0	x	x	x	x
Cc1cc(=O)n2c(C(=O)Nc3ccc(C)c(C)c3)c(C(=O)Nc3ccccc3)sc2n1	4	12	-2	-4	-5
CCCCNC(=S)NCC(c1ccccc1)c1c[nH]c2ccccc12 (centres undefined)	-15	-3	4	6	12
Cc1cc(C(=O)CCC(=O)N(C)CC(=O)Nc2ccc(OC(F)(F)F)cc2)c(C)s1	-8	-1	-2	-8	10
O=C(Nc1ccccc1)c1sc(Cl)nc1-c1ccccc1	1	17	-1	-22	-4
COc1ccc(C(=O)NN(C)c2nc(-c3ccccc3)nnc2C(F)(F)F)cc1	1	-4	-1	49*	-7
Cc1cc(C)cc(-n2nnnc2SCC(=O)Nc2nc(-c3ccc(F)cc3)cs2)c1	-1	10	30*	-9	8
Cc1cc(C)c(S(=O)(=O)NC2CC3CCC2C3)c(C)c1 (centres undefined)	-16	19	8.5*	0	-36
NC(=O)c1ccc(N=Cc2ccc([N+](=O)[O-])s2)cc1	-12	-1	-2	24	72*
CCOc1ccc(CCN2C(=S)N([C@@H](Cc3ccc(O)cc3)CN3CCC[C@@H]3CN3C(=S)NC[C@@H]3CC(C)C)C[C@@H]2Cc2ccccc2)cc1	19	x	x	x	x
CSc1cccc(NC(=O)Nc2nc3c(C)cccc3s2)c1	-10	8	9.1*	8	-4
O=C(Nc1ccc(F)c(F)c1)c1cnc(-c2ccccc2)nc1-c1ccccc1	4	-1	8.7*	-8	-8
